Experimental data reported in BindingDB's records for PubMed 34730959 (The University of Sydney, 2022).

Target: Procathepsin L (Homo sapiens, UniProt P07711)
Assay: Inhibition of human recombinant Cathepsin L assessed remaining activity using Z-FR-AMC as substrate incubated for 30 mins by fluorometric assay
Summary of the method: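 Recombinant human cathepsins: L, B, V and K at 1.11 nM, S at 4.44 nM. Each was preincubated 30 min at 25 °C with 3333 to 0.006 nM compound. Z-FR-AMC was added at 40 μM final. AMC release rate over 0–30 min was compared with DMSO (ex/em 360/460). IC50 from four technical replicates.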

Chain of Procathepsin L (P07711 whole entry): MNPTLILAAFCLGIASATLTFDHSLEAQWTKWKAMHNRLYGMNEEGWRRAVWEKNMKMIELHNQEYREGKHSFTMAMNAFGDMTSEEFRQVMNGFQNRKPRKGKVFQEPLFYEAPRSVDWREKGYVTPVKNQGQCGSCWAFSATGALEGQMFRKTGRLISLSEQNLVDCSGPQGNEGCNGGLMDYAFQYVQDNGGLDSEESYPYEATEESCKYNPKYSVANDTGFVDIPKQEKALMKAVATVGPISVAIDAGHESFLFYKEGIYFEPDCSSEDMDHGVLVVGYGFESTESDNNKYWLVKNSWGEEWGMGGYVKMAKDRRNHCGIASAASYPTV

In the case of `COC1=CC(=O)N(C(=O)/C=C/[C@H](C)NC(=O)[C@H](CCc2ccccc2)NC(=O)[C@H](CC2CCCCC2)NC(=O)[C@H](C(C)C)N(C)C)[C@H]1Cc1c[nH]c2ccccc12`, the IC50 is reported as 6 pM.
